Source: ChEMBL document CHEMBL4190397, “Design and Synthesis of Novel and Selective Glycine Transporter-1 (GlyT1) Inhibitors with Memory Enhancing Properties” (J Med Chem, 2018)

Assays:
[1] = Apparent permeability from apical to basolateral side in MDCK-MDR1 cells monolayer at 5 uM after 60 mins by LC-MS/MS analysis; details: dog
[2] = target: T1, Sodium- and chloride-dependent glycine transporter 2 (Homo sapiens, UniProt Q9Y345); test: Inhibition of recombinant human GlyT2 expressed in HEK293 cells assessed as reduction in [14C]glycine uptake after 2 hrs by microbeta scintillation counting method; type: cell-based
T1 sequence (Q9Y345 whole entry): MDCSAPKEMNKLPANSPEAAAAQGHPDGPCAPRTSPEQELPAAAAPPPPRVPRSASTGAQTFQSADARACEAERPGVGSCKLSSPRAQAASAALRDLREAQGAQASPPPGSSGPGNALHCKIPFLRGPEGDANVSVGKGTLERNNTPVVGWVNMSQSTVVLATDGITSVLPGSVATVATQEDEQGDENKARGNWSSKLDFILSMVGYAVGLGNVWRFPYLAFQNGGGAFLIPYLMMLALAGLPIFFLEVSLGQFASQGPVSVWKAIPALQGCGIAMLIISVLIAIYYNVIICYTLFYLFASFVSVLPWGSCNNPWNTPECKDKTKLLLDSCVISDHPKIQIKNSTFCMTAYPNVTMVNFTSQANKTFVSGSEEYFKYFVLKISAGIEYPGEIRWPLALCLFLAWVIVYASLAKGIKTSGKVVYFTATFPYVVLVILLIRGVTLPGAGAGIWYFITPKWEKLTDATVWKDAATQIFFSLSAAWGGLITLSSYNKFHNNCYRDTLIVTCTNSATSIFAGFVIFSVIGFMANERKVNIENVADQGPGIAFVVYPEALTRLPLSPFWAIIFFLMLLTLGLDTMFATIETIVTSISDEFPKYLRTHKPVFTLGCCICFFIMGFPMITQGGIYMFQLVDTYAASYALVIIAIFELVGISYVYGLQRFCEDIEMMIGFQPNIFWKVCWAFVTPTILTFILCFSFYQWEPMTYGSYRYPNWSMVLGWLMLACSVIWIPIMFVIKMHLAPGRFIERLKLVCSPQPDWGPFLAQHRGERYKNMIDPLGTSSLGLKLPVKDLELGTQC

[3] = Ratio of free drug level in rat brain homogenate at 1 uM to IC50 for inhibition of GlyT1 in primary rat cortical neurons; type: tissue-based
[4] = Free drug level in rat brain homogenate at 1 uM by LC-MS/MS based equilibrium dialysis; type: ADME, tissue-based
[5] = Unbound fraction in rat plasma at 1 uM by LC-MS/MS based equilibrium dialysis; type: ADME, cell-free
Method in brief: (§1)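 Rat plasma or brain homogenate (1:6 in 0.1 M PBS pH 7.2) spiked to 1.0 µM, in triplicate. Rapid equilibrium dialysis (MWCO 8000) against PBS, shaken at 37 °C for 6 h. Matrix-matched samples quantified by LC-MS/MS. fu = receiver/donor concentration; brain value corrected for homogenate dilution.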

[6] = Unbound fraction in rat brain homogenate at 1 uM by LC-MS/MS based equilibrium dialysis; type: ADME, tissue-based; method in brief: as §1
[7] = Plasma concentration in Sprague-Dawley rat at 10 mg/kg, po after 90 mins by LC-MS/MS analysis; type: ADME, organism-based
Method in brief: (§2)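 Male SD rats (n=5) given a single oral dose of 10 mg/kg in NMP/PEG400/water (10:50:40). Plasma, total brain and CSF compound concentrations measured 90 min after dosing.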

[8] = Drug uptake in Sprague-Dawley rat brain at 10 mg/kg, po after 90 mins by LC-MS/MS analysis; type: ADME, organism-based; details: read-out: Drug uptake; method in brief: as §2
[9] = Drug uptake in Sprague-Dawley rat CSF at 10 mg/kg, po after 90 mins by LC-MS/MS analysis; type: ADME, organism-based, Cerebrospinal fluid; details: read-out: Drug uptake; method in brief: as §2
Rattus norvegicus [10] = test: In vivo inhibition of GlyT1 in Sprague-Dawley rat assessed as increase in CSF glycine levels at 10 mg/kg, po administered as single dose measured after 90 mins by LC-MS/MS analysis relative to control; type: functional; design: scale not given: the % may be the effect or the level left
Method in brief: (§3)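 Male Sprague-Dawley rats (300−400 g, n = 5), fed ad libitum, dosed orally at 10 mg/kg (10 mL/kg) in NMP/PEG400/water (10:50:40), with a vehicle group (n = 5) in each study. CSF (~100 µL) taken under anaesthesia at 90 min. Glycine derivatised with Marfey's reagent, 13C2-15N-glycine internal standard, LC-MS/MS in negative ion mode. Expressed as % of vehicle; 1-way ANOVA.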

Rattus norvegicus [11] = test: In vivo inhibition of GlyT1 in Sprague-Dawley rat assessed as CSF glycine levels at 10 mg/kg, po administered as single dose measured after 90 mins by LC-MS/MS analysis relative to control; type: functional; method in brief: as §3

Row | Compound | Papp A→B at 1 h, 5 µM [1] | IC50 [2] | Ratio [3] | Drug uptake(free) [4] | fraction unbound at 1 µM [5] | fraction unbound at 1 µM [6] | concentration at […] [7] | concentration at […] [8] | concentration at […] [9] | Activity (Rattus norvegicus [10]) | Activity (Rattus norvegicus [11])
1 | C[C@H](Oc1ccc(C#N)cc1C(=O)N1Cc2cn(-c3ccccc3F)nc2C1)C(F)(F)F | 57.4 ×10⁻⁶ cm/s | > 10 µM |  |  |  |  |  |  |  |  | 
2 | CS(=O)(=O)c1ccc(OCC2CC2)c(C(=O)N2Cc3cn(-c4ccccc4F)nc3C2)c1 | 24.6 ×10⁻⁶ cm/s | > 10 µM | 0.37 | 10.3 nM | 0.047 | 0.017 | 2140 nM | 605 nM | 26 nM | 110% | 7.6 µM
